According to ChEMBL document CHEMBL1142303, “Imidazo[2,1-b]thiazole system: a scaffold endowing dihydropyridines with selective cardiodepressant activity” (J Med Chem, 2008):

What was measured:
[1] = species: Cavia porcellus; assay: Inotropic activity at L type calcium channel in guinea pig left atrium assessed as decrease in tension at 100 uM relative to control; assay type: tissue-based; set-up: scale not given: the % may be the effect or the level left; conditions: Cardiac atrium
[2] = Inotropic activity at L type calcium channel in guinea pig left atrium assessed as decrease in tension; assay type: tissue-based; conditions: Cavia porcellus, Cardiac atrium
Outline: (§1)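 Guinea-pig atria: left atrium driven at 1 Hz for inotropy, spontaneously beating right atrium for chronotropy. Increasing cumulative doses, readout is percent decrease. EC50 (inotropic) and EC30 (chronotropic) by Litchfield–Wilcoxon probit analysis on log concentration–response curves, n = 6–7. Not calculated when the maximum effect was below 50%.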

[3] = species: Cavia porcellus; assay: Chronotropic activity at L type calcium channel in guinea pig right atrium assessed as decrease in spontaneous beating; assay type: tissue-based; conditions: Cardiac atrium; outline: as §1
[4] = species: Cavia porcellus; assay: Activity at L type calcium channel in K+ depolarized guinea pig aortic strip assessed as inhibition of calcium induced contraction at 100 uM; assay type: tissue-based; set-up: scale not given: the % may be the effect or the level left; conditions: Aorta
Outline: (§2)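 Guinea-pig aortic strips depolarized with 80 mM K+. Drugs added cumulatively. Readout is percent inhibition of calcium-induced contraction, n = 5–6. Control versus treated values tested at each concentration by Student's t-test, P < 0.05.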

[5] = species: Cavia porcellus; assay: Chronotropic activity at L type calcium channel in guinea pig right atrium assessed as decrease in spontaneous beating at 100 uM relative to control; assay type: tissue-based; set-up: scale not given: the % may be the effect or the level left; conditions: Cardiac atrium
[6] = species: Cavia porcellus; assay: Inotropic activity at L type calcium channel in guinea pig left atrium assessed as decrease in tension at 1 uM relative to control; assay type: tissue-based; set-up: scale not given: the % may be the effect or the level left; conditions: Cardiac atrium
[7] = species: Cavia porcellus; assay: Activity at L type calcium channel in K+ depolarized guinea pig longitudinal smooth muscle assessed as inhibition of calcium induced contraction at 10 uM; set-up: scale not given: the % may be the effect or the level left
[8] = Activity at L type calcium channel in K+ depolarized guinea pig longitudinal smooth muscle assessed as inhibition of calcium induced contraction; set-up: species or system Cavia porcellus
[9] = species: Cavia porcellus; assay: Chronotropic activity at L type calcium channel in guinea pig right atrium assessed as decrease in spontaneous beating at 10 uM relative to control; assay type: tissue-based; set-up: scale not given: the % may be the effect or the level left; conditions: Cardiac atrium
[10] = species: Cavia porcellus; assay: Inotropic activity at L type calcium channel in guinea pig left atrium assessed as decrease in tension at 50 uM relative to control; assay type: tissue-based; set-up: scale not given: the % may be the effect or the level left; conditions: Cardiac atrium
[11] = species: Cavia porcellus; assay: Activity at L type calcium channel in K+ depolarized guinea pig aortic strip assessed as inhibition of calcium induced contraction at 50 uM; assay type: tissue-based; set-up: scale not given: the % may be the effect or the level left; conditions: Aorta; outline: as §2
[12] = species: Cavia porcellus; assay: Chronotropic activity at L type calcium channel in guinea pig right atrium assessed as decrease in spontaneous beating at 5 uM relative to control; assay type: tissue-based; set-up: scale not given: the % may be the effect or the level left; conditions: Cardiac atrium
[13] = species: Cavia porcellus; assay: Inotropic activity at L type calcium channel in guinea pig left atrium assessed as decrease in tension at 5 uM relative to control; assay type: tissue-based; set-up: scale not given: the % may be the effect or the level left; conditions: Cardiac atrium
[14] = Displacement of (+)-[5-methyl-3H][…] from L type calcium channel in guinea pig heart ventricles; set-up: species or system Cavia porcellus
Outline: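 Guinea-pig ventricular membranes incubated with 0.5 nM (+)-[5-methyl-3H]PN200-110 and test compounds at 0.1–50 µM in a competitive radioligand assay. Ki and IC50 reported as mean ± S.E.M. Student's t-test, significance P < 0.001.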

[15] = species: Cavia porcellus; assay: Activity at L type calcium channel in K+ depolarized guinea pig longitudinal smooth muscle assessed as inhibition of calcium induced contraction at 5 uM; set-up: scale not given: the % may be the effect or the level left
[16] = species: Cavia porcellus; assay: Chronotropic activity at L type calcium channel in guinea pig right atrium assessed as decrease in spontaneous beating at 50 uM relative to control; assay type: tissue-based; set-up: scale not given: the % may be the effect or the level left; conditions: Cardiac atrium
[17] = species: Cavia porcellus; assay: Activity at L type calcium channel in K+ depolarized guinea pig aortic strip assessed as inhibition of calcium induced contraction at 10 uM; assay type: tissue-based; set-up: scale not given: the % may be the effect or the level left; conditions: Aorta; outline: as §2

| Structure (SMILES) | EC50 [2] [µM] | EC30 [3] [µM] | Activity [4] [%] | Activity [9] [%] | Activity [10] [%] | Activity [11] [%] | also measured |
| --- | --- | --- | --- | --- | --- | --- | --- |
| COC(=O)C1=C(C)NC(C)=C(C(=O)OC)C1c1c(-c2cc(OC)ccc2OC)nc2sc(Cl)cn12 | 0.9 | 0.36 | 11 | – | – | – | Activity [1]: 55%; Activity [5]: 84% |
| COC(=O)C1=C(C)NC(C)=C(C(=O)OC)C1c1c(-c2ccccc2C(F)(F)F)nc2sccn12 | 0.093 | – | 24 | 25 | – | – | Activity [6]: 56%; Activity [7]: 92%; IC50 [8]: 1.66 µM |
| COC(=O)C1=C(C)NC(C)=C(C(=O)OC)C1c1c(C)nc2sc(Cl)cn12 | 0.13 | – | – | 30 | 63 | 24 | – |
| COC(=O)C1=C(C)NC(C)=C(C(=O)OC)C1c1c(-c2ccccc2)nc2sc(C)c(C)n12 | 0.59 | 0.33 | 12 | – | – | – | Activity [1]: 76%; Activity [12]: 94% |
| COC(=O)C1=C(C)NC(C)=C(C(=O)OC)C1c1c(-c2cccc(OC(F)(F)F)c2)nc2sccn12 | 0.83 | 1.18 | 26 | – | 86 | – | Activity [12]: 69% |
| COC(=O)C1=C(C)NC(C)=C(C(=O)OC)C1c1c(-c2cccc(C(F)(F)F)c2)nc2sccn12 | 0.31 | 1.9 | – | 78 | 89 | 27 | – |
| COC(=O)C1=C(C)NC(C)=C(C(=O)OC)C1c1c(Cl)nc2scc(C)n12 | 0.103 | – | – | 39 | – | 47 | Activity [6]: 79% |
| COC(=O)C1=C(C)NC(C)=C(C(=O)OC)C1c1c(-c2ccccc2OC(F)(F)F)nc2sccn12 | 0.075 | – | 47 | 47 | – | – | Activity [13]: 67%; Log Ki [14]: -6.8; Activity [15]: 81%; IC50 [8]: 1.95 µM |
| COC(=O)C1=C(C)NC(C)=C(C(=O)OC)C1c1c(-c2cc(OC)c(OC)cc2[N+](=O)[O-])nc2sccn12 | 1.34 | 6.97 | 35 | – | 91 | – | Activity [16]: 90% |
| COC(=O)C1=C(C)NC(C)=C(C(=O)OC)C1c1c(-c2cc(OC)ccc2OC)nc2sccn12 | 0.44 | – | 24 | 31 | 92 | – | Activity [7]: 51%; IC50 [8]: 12.3 µM |
| CCc1cn2c(C3C(C(=O)OC)=C(C)NC(C)=C3C(=O)OC)c(-c3cc(OC)ccc3OC)nc2s1 | 2.24 | 0.73 | – | 92 | 72 | 29 | – |
| COC(=O)C1=C(C)NC(C)=C(C(=O)OC)C1c1c(-c2cc(OC)c([N+](=O)[O-])cc2OC)nc2sccn12 | 0.054 | 3.97 | – | 67 | – | 35 | Activity [13]: 54%; Activity [7]: 97%; IC50 [8]: 2.56 µM |
| COC(=O)C1=C(C)NC(C)=C(C(=O)OC)C1c1c(-c2ccccc2OC)nc2sccn12 | 1.97 | 1.99 | 28 | – | – | – | Activity [1]: 54%; Activity [5]: 95% |
| COC(=O)C1=C(C)NC(C)=C(C(=O)OC)C1c1c(-c2c(OC)ccc(OC)c2[N+](=O)[O-])nc2sc(C)cn12 | 0.093 | – | 27 | – | – | – | Activity [13]: 71%; Activity [5]: 47% |
| COC(=O)C1=C(C)NC(C)=C(C(=O)OC)C1c1c(Cl)nc2sc(C)c(C)n12 | 0.081 | – | – | – | – | – | Activity [13]: 73%; Activity [17]: 29%; Activity [12]: 29% |
